Screening data: PubChem, several laboratories
KLF5 inh = kruppel-like factor 5 inhibition | DLD-1 KLF5 promoter-luciferase reporter, luminescence | inhibition, % at 5 µM | actives 0.23% (n = 290,000);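 active = inhibition above a per-plate limit of that plate's mean compound inhibition plus 3 SD, cut at about 60% in these data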;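 also: 0% = DMSO wells and 100% = LY294002 at 200 µM; higher means less KLF5 promoter-driven luciferase light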
IEC-6 tox = counter-screen for KLF5 inhibitors: cytotoxicity in IEC-6 cells; IEC-6 cytotoxicity, luminescence viability; inhibition, % at 5 µM; actives 0.78% (n = 290,000); in the data active = inhibition above about 22%;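 also: 0% = plate median of test compound wells and 100% = cytotoxic reference compound wells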
MT stabilizer = microtubule stabilization, imaging screen | actives 0.83% (n = 200,000) | AID 2205 | HeLa tubulin immunostaining HCS, 24 h; share of cells brighter than vehicle mean+2SD | % tubulin-high responders, % at 10 µM;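 active = plate Z-score above 3 for both tubulin-high and condensed-nucleus cell shares, with cell loss under 80%, at 10 µM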;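 also: anti alpha tubulin signal scored within the nucleus-defined area of each cell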
Ba/F3 V617F tox = loss of viability in JAK2V617F-driven Ba/F3 cells | Ba/F3 EpoR-JAK2V617F viability, ATP luminescence | inhibition, % at 5.6 µM | actives 1.1% (n = 220,000);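 active = inhibition above the campaign mean plus 3 SD over all tested compounds, cut at about 24% in these data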;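 also: cytokine-independent growth of Ba/F3 cells driven by EpoR plus mutant JAK2; 0% = DMSO-treated cells and 100% = JAK inhibitor I control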
BaF3 tox = reduces parental Ba/F3 cell viability, JAK2V617F counter-screen. actives 1.1% (n = 220,000). inhibition, % at 5.6 µM. CellTiter-Glo ATP luminescence. AID 1486;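 active = inhibition above a per-campaign cutoff, the mean inhibition of all tested compounds plus 3 SD, cut at about 27% in these data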;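 also: 0% = DMSO wells and 100% = JAK Inhibitor I control wells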
bCat nuc transl = beta-catenin nuclear translocation modulation. actives 0.3% (n = 190,000). nuclear translocation activity, % at 5 µM. HeLa beta-catenin nuclear translocation, immunofluorescence imaging. AID 1665;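 active = nuclear translocation activity above 50% at 5 µM, with a well cell count of 50 or more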;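 also: per-cell ratio of nuclear to cytoplasmic median beta-catenin stain intensity; plate controls were DMSO negative control for no effect and GSK-3 inhibitor IX positive control for full effect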
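Read-out: Nuclear/cytoplasmic beta-catenin signal ratio, % activation | Assay system: Human HeLa cell line | Times: 24 h compound exposure at 37°C, 5% CO2 | Signal: Fluorescence imaging of beta-catenin antibody stain plus DAPI | Dosing: 5 µM primary, 0.02–20 µM confirmation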
The depositor's hits bear a star; nt = not tested or not shown. In the library only some 2.1% were active in any assay of this set; here they are far more common.

SMILES	KLF5 inh	IEC-6 tox	MT stabilizer	Ba/F3 V617F tox	BaF3 tox	bCat nuc transl
Cc1nn(CC(N)=O)c(=O)c2ccccc12	-9.4	-7.5	4.2	19.6	44.5*	-7.4
CN1c2ccccc2C(C)(C)[C@]12C=Cc1cc(O)ccc1O2	-13.2	7.0	30.6*	73.8*	61.3*	0.4
COc1ccc(-c2n[nH]c(C)c2-c2cscn2)c(O)c1	-13.2	-1.8	nt	-7.0	-0.1	-0.8
Cc1cc(C)n(CCC(=O)N/N=C/c2c(O)ccc3ccccc23)n1	39.8	5.0	nt	-0.7	-8.2	1.5
Cc1ccc(C(OCC(O)CNCc2ccc(F)cc2)c2ccccc2)cc1 (configuration not stated)	2.2	-1.6	nt	nt	nt	nt
Cc1cc(C(F)F)n2nc(C(=O)Nc3cccnc3Cl)nc2n1	3.1	4.4	2.1	-4.1	94.9*	-2.6
O=C(Nc1nc2ccc(F)cc2s1)c1ccccn1	59.8	71.2*	2.6	6.2	13.5	0.9
COCCn1c(C2CCCCC2)nc2sc3ccccc3c(=O)c2c1=O	-27.7	-0.5	3.1	-2.0	7.4	-4.2
N#CC1=C(N)NC(SCC(=O)O)=C(C#N)C12CCCC2	-30.3	-4.8	7.0	-4.2	-0.8	-5.5
Cc1ccc(S(=O)(=O)N2CCC(NC(=O)c3ccccc3)CC2)cc1	-17.6	4.1	3.2	-0.7	90.0*	-1.0
COC(=O)CSc1nc(-c2ccc(F)cc2)cc(C(F)(F)F)n1	-43.1	-0.1	3.6	0.7	3.7	-2.8
O=C(Nc1ccc(Cl)cc1C(F)(F)F)c1ccc(Cl)cc1	-12.9	-3.5	1.2	-0.7	3.9	0.5
Brc1ccccc1C1=Nn2c(nnc2-c2ccco2)SC1	-8.0	1.7	nt	-4.3	3.3	0.5
COC(=O)c1c(NC(=O)c2ccccc2N(C)S(=O)(=O)c2ccccc2)sc2c1CCCC2	28.4	5.7	22.4*	-1.9	4.6	2.5
Cc1ccc2[nH]c3c(c2c1)CCCC3C(N)=O (configuration not stated)	-36.9	-4.5	2.9	-1.4	3.6	0.7
COc1ccc(-c2cn(-c3ccc(Cl)cc3)c3[n+]2CCCCC3)cc1	-0.1	3.4	nt	71.4*	68.0*	1.2
COCCCNC(=S)Nc1cccc2ncccc12	-38.0	4.2	1.0	1.2	5.1	-2.4
N#CC(c1nc2ccccc2nc1OCCO)S(=O)(=O)c1ccccc1 (configuration not stated)	-1.2	-6.6	nt	-4.8	-1.8	-1.2
c1ccc2c(c1)OCC(CNc1ncnc3sccc13)O2 (configuration not stated)	-14.1	16.6	2.8	59.6*	61.8*	-0.7
CCCCc1c(O)c2ccccc2n(CCCC)c1=O	-16.1	3.6	1.1	0.1	4.1	nt
Cc1ccsc1C1Nc2ccc3ncccc3c2C2=C1C(=O)CC(C)(C)C2 (configuration not stated)	-12.5	8.5	36.9*	-1.3	0.9	-2.0
COC(=O)c1ccc(C2C(C#N)=C(N)Oc3cc(N)ccc32)cc1 (configuration not stated)	3.4	-3.2	nt	nt	nt	nt
c1ccc(-c2nnc3sc(-c4csc5c4CCCC5)nn23)cc1	-23.1	-2.0	20.8*	-0.7	-0.2	-0.1
CC1(C)CC(Nc2ccc(Nc3ccccc3)cc2)CC(C)(C)N1	-3.1	0.2	nt	77.0*	29.4*	-0.2
N=C(N)c1ccc(OCCCCCOc2ccc(C(=N)N)cc2)cc1	10.3	-1.7	3.0	63.4*	53.0*	-1.2
SMILES	KLF5 inh	IEC-6 tox	MT stabilizer	Ba/F3 V617F tox	BaF3 tox	bCat nuc transl
O=C(c1ccc2c(c1)C(=O)N(CCCO)C2=O)c1ccc2c(c1)C(=O)N(CCCO)C2=O	26.2	2.3	5.2	0.9	3.7	-1.1
COc1cc(C(=O)OCC(=O)c2cc(C)n(C)c2C)cc(OC)c1OC	-9.7	-5.7	2.3	0.1	-1.6	68.6*
CN(C)c1cc[n+](CC(=O)c2ccc(-c3ccccc3)cc2)cc1	8.9	2.7	3.6	98.6*	68.2*	2.6
O=S(=O)(NCc1ccc(F)cc1)c1ccc(-c2cnc(C3CC3)o2)cc1	-24.7	5.0	nt	nt	nt	nt
N#Cc1cn(-c2ccccc2)nc1C(=O)c1ccccc1	15.5	1.0	2.0	3.4	5.5	62.5*
COc1cc(C2C(C#N)=C(N)Oc3cc4c(cc32)OCO4)cc(OC)c1OC (configuration not stated)	85.7*	85.0*	9.5	93.3*	89.4*	50.9*
CCC(C)N(C(=O)c1csnn1)C(C(=O)NCc1ccc(F)cc1)c1ccccc1 (configuration not stated)	5.5	0.9	nt	nt	nt	nt
CCN1CCN(c2cc(C)c3cc(NC(=O)c4ccc(Br)o4)ccc3n2)CC1	-41.7	2.7	25.1*	3.3	6.8	2.4
CNC(=O)c1sc2nc(-c3ccc(OC)cc3)cn2c1C	-196.1	-7.4	2.2	-3.1	-0.7	nt
CCn1c2ccccc2c2cc(NC(=O)c3cc(OC)cc(OC)c3)ccc21	-11.9	9.5	9.6*	1.3	6.0	11.4
COc1cc(C(=O)NCCOc2cc(C)cc(C)c2)c(Br)c(OC)c1OC	8.4	-1.9	44.2*	1.6	5.6	4.3
CCn1c2ccccc2c2cc(NC(=O)CSc3nnc(-c4ccccc4)o3)ccc21	-28.0	8.6	16.3*	-2.5	1.1	-4.8
O=C(c1cccc(F)c1)N1CCN(c2cccc(Cl)c2)CC1	7.1	3.7	21.5*	0.3	5.7	nt
CC(=O)N1c2ccccc2N(Cc2ccc(C)cc2C)C(=O)C1(C)C	nt	nt	18.9*	nt	nt	nt
Oc1ccc(/C=N/N=C/c2ccc(O)c(O)c2)cc1O	-23.7	3.9	nt	nt	nt	nt
COc1ccc(-c2nc(NC(=O)C3CC(=O)N(c4ccc5c(c4)OCCO5)C3)sc2C)cc1 (configuration not stated)	-11.0	5.6	11.2*	44.7*	53.0*	nt
Cn1ccnc1C(O)(c1nnc(-c2ccccc2)o1)C(F)(F)F (configuration not stated)	-24.5	2.4	3.6	1.1	3.6	-0.5
CC1=C(C)/C(=N\OS(=O)(=O)c2ccc(C)cc2)C=CC1=O	-18.7	-6.1	2.5	87.7*	68.3*	-2.9
O=C(CN(c1ccccn1)S(=O)(=O)c1ccccc1)N/N=C/c1cccc([N+](=O)[O-])c1	-11.8	2.0	2.1	-1.8	-0.1	0.2
Cc1cccc(Cn2c(NCC(C)O)nc3c2c(=O)n(C)c(=O)n3C)c1 (configuration not stated)	-22.0	2.0	2.4	-0.4	7.0	nt
CC1=C/C(=N\OS(=O)(=O)c2ccccc2)C(C)=CC1=O	-52.9	-7.1	3.2	96.8*	100.2*	1.0
Cc1ccc(S(=O)(=O)N2CCN(C(=O)CSC3CCCC3)CC2)c(C)c1	10.2	3.9	4.0	4.6	94.5*	nt
CC(=O)NC1CCCc2c1cnn2-c1ccc(C(C)(C)C)cc1 (configuration not stated)	-31.6	-0.6	nt	nt	nt	nt
CCOC(=O)c1ccc(CC2S/C(=C(\C#N)C(C)=O)NC2=O)cc1 (configuration not stated)	-6.4	-3.0	1.2	-1.3	4.5	2.4
CC1(C)Cc2nc(-c3ccccc3)nc(SCC(O)CO)c2CO1 (configuration not stated)	-27.1	3.2	nt	0.7	61.5*	-0.8
